The list is not random: actives were taken first. Their share in the collection is about 1.8%.
MBD2 inh: MBD2-methylated oligo binding inhibition | TR-FRET, MBD2 binding to methylated oligonucleotide | AID 686964 | Q9UBB5 | actives 0.31% (n = 370,000) | inhibition, % at 4.4 µM; in the data active means inhibition above about 13%
Target sequence (Q9UBB5 whole entry, looked up): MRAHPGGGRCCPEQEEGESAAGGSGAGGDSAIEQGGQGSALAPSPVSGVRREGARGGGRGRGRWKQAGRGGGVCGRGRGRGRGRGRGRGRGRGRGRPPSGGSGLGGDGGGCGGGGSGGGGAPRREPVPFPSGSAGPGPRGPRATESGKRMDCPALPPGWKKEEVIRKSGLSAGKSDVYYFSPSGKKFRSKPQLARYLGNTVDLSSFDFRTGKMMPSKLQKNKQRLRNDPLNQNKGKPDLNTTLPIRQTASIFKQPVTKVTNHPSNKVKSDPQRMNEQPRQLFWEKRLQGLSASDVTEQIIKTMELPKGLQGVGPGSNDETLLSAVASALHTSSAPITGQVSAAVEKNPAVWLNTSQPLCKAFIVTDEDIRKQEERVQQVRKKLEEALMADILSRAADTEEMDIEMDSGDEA
TDP2 inh: TDP2 (human) inhibition, absorbance primary screen; inhibition, % at 12.8 µM; O95551; actives 0.34% (n = 370,000); recombinant TDP2, T5PNP hydrolysis, p-nitrophenol absorbance 415 nm;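 active means inhibition above the mean of all tested compounds plus 3 SD, set per campaign, cut at about 25% in these data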;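 further: 0% = DMSO with enzyme and 100% = buffer with substrate but no TDP2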
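System: recombinant human TDP2 / Amount: 120 nM TDP2 per well / Also added: 5 mM T5PNP chromogenic substrate / Doses: 12.8 µM single point, 1% DMSO / Incubation: 2 h at 37 °C / Detection: p-Nitrophenol epi absorbance / Evaluation: % inhibition relative to enzyme-containing and enzyme-free wells / Repeats: singlicate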
NSD2 inh: NSD2 (human) methyltransferase inhibition; NSD2 peptide methylation, AlphaScreen, 120 min; actives 0.54% (n = 310,000); inhibition, % at 12.5 µM; in the data active means inhibition above about 50%
CASP6 VEID inh: blocks human caspase-6 cleavage activity | P55212 | purified caspase-6, Z-VEID-R110 cleavage fluorescence | inhibition, % at 12.5 µM | actives 0.53% (n = 350,000) | AID 686996;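 active means mean inhibition across replicates at least about 35%, with every replicate also reaching that limit, limit read from the data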;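 further: 0% = median of neutral control wells and 100% = no fluorescence left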
Target sequence (P55212 24-179 limits assumed): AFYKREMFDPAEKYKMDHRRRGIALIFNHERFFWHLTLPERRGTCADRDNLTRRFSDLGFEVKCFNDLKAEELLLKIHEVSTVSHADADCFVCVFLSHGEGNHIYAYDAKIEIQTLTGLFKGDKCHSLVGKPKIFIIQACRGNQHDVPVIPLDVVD
Target sequence (P55212 194-293 limits assumed): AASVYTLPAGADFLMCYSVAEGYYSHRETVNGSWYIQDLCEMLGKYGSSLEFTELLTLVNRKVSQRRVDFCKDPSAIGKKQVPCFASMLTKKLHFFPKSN
UHRF1 binding: UHRF1 methyl-DNA binding inhibition; Q96T88; actives 0.75% (n = 370,000); UHRF1 binding to methylated oligo, TR-FRET; inhibition, % at 4.4 µM; AID 687016; in the data active means inhibition above about 21%;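 further: UHRF1 SRA domain binding a hemimethylated CpG hairpin DNA probe; 0% = median of test compound wells and 100% = reference inhibitor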
LEDGF integ inh: blocks HIV-1 LEDGF/p75-dependent DNA integration | inhibition, % at 3.7 µM | TR-FRET IN-LEDGF/p75 DNA integration, Eu/Cy5 | actives 0.64% (n = 370,000);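 active means inhibition above the screen-wide mean plus 3 SD, cut at about 13% in these data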;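 further: signal is the Cy5 over europium emission ratio at 671 and 618 nm; 0% = plate median of compound wells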
* marks the source's active call; other numbers are inactive results; . = not tested or not shown.

SMILES	MBD2 inh	TDP2 inh	NSD2 inh	CASP6 VEID inh	UHRF1 binding	LEDGF integ inh
CCC/C(=N\NC(=O)c1cccc(C)c1)c1ccccc1	0.1	-4.8	-4.4	-0.4	33.0*	4.5
C[C@H](CO)N1C[C@H](C)[C@@H](CN(C)C(=O)c2cnccn2)Oc2cc(C#CCC3CCCC3)ccc2S1(=O)=O	8.8	0.9	.	7.4	22.5*	0.0
O=C(CN1CCOCC1)N1CC(=O)N2[C@H](CO)[C@@H](c3ccc(/C=C/c4ccccc4)cc3)[C@@H]2C1	.	.	.	4.4	.	.
CCn1c(/C=C/N(C(C)=O)c2ccccc2)[n+](CC)c2ccc(Cl)cc21	-5.3	2.2	3.2	-1.0	-3.0	-0.4
CCC(=O)N(C)C[C@@H]1Oc2cc(-c3cccc(OC)c3)ccc2S(=O)(=O)N([C@H](C)CO)C[C@H]1C	.	.	.	1.2	.	.
CS(=O)(=O)c1ccc(Nc2nc(C(N)COCc3ccccc3)cs2)cc1 (centres undefined)	0.0	-15.6	3.5	46.4*	4.4	-1.6
CCOC(=O)N1CCN(C(=O)Cc2ccccc2[N+](=O)[O-])CC1	0.3	-1.0	-1.5	35.1*	-0.6	-4.4
CC(C)(C)CC(C)(C)NCC(=O)Nc1c2c(nc3ccccc13)CCC2	4.5	11.8	-1.8	1.9	27.3*	-0.8
COc1cc(NC(=O)[C@H]2O[C@@H](n3ccc(N)nc3=O)[C@H](O)[C@@H]2O)cc(OC)c1OC	4.5	0.2	.	0.9	43.4*	-2.2
Cc1cccc(C)c1-n1nnnc1C1(C)CCC(=O)N1c1ccc(N2CCOCC2)cc1 (centres undefined)	12.2	11.4	.	2.9	22.6*	3.6
O=C(CN1CCCCC1)Nc1scc2c1c(=O)oc1ccccc12	4.9	-4.5	.	-3.6	21.0*	0.0
C=CCn1c(SCC(=O)c2ccc(O)c(O)c2)nnc1-c1ccccc1OC	0.7	-7.8	.	17.7	2.7	-5.6
COc1ccc(Br)cc1/C=C(\C(=O)O)c1ccc(S(=O)(=O)N2CCCCC2)s1	-3.2	1.9	8.5	36.9*	0.0	2.6
CCN(CC)C(=S)SC1=CCS(=O)(=O)C1	7.3	-1.5	2.5	6.2	25.9*	5.5
Cc1ccc2cccc(OC(=O)c3c(F)cccc3Cl)c2n1	-1.1	-18.5	-9.6	1.2	1.0	3.8
C/C=C/c1ccc(C2[C@H]3CNC[C@@H]2N3C(=O)Nc2ccc3c(c2)OCO3)cc1 (some centres undefined)	.	.	.	1.4	.	.
CC1CCCC(NC(=O)COC(=O)c2ccc([N+](=O)[O-])o2)C1C (centres undefined)	-0.9	10.9	-2.6	-0.1	-5.7	0.6
O=C(Nc1ccccc1C(F)(F)F)NC1(C(=O)N2CCOCC2)CCCCC1	15.8*	2.8	.	86.0*	34.2*	24.7*
CN(Cc1ccco1)S(=O)(=O)c1cc(F)ccc1CN1C(=O)c2cccnc2C1=O	9.4	19.4	0.8	-1.9	24.3*	-0.9
Cc1noc(C)c1COc1ccccc1C(=O)NC(C)c1ccc(Cl)cc1 (centres undefined)	0.2	4.9	0.0	3.6	31.8*	-3.5
COCC(=O)Nc1ccc2c(c1)OC[C@@H](C)N(C(=O)CC1CC1)C[C@H](C)[C@H](OC)CN(C)C2=O	.	.	.	2.5	.	.
CC(C)C[C@@H](CN)NC(=O)c1nc[nH]c1C(=O)N[C@@H](Cc1ccccc1)C(=O)CNC[C@H](C)NC(=O)c1nc[nH]c1C(=O)N[C@@H](CC(=O)O)C(=O)O	1.4	3.4	.	3.2	2.9	-3.6
CCNS(=O)(=O)c1ccc(NC(=O)Nc2cc(C)ccc2OC)cc1	-0.6	-9.5	7.5	0.9	-0.7	-1.2
N#C/C(=C\c1ccccc1[N+](=O)[O-])C(=O)NCc1ccccc1	10.8	0.4	2.4	-2.9	24.7*	3.2
O=C(C1CCCC1)N1CC2(C1)[C@H](c1ccccc1)[C@@H](CO)N2CC1CC1	.	.	.	-0.4	.	.
SMILES	MBD2 inh	TDP2 inh	NSD2 inh	CASP6 VEID inh	UHRF1 binding	LEDGF integ inh
CC(C)NC(=O)NCC[C@H]1CC[C@@H](NS(=O)(=O)c2ccccc2)[C@H](CO)O1	.	.	.	1.4	.	.
COC(=O)c1ccc(OC(=O)CS(=O)c2ccccc2[N+](=O)[O-])cc1 (centres undefined)	-2.5	-3.2	-4.2	.	62.4*	-0.4
Cc1ccc(C(=O)N2CCC3(CC2)Oc2ccc(Cl)cc2C(=O)C32CC(c3cccnc3)=NO2)s1 (centres undefined)	4.4	4.4	.	-0.2	0.8	-1.0
Cc1nnc(NS(=O)(=O)c2ccc(N=Nc3ccc(N)nc3N)cc2)s1	-17.8	1.1	21.9	68.5*	-10.4	-5.2
CC(C)NC(=O)N1[C@H](CO)[C@H](c2ccccc2-c2ccc(F)cc2)[C@@H]1C#N	.	.	.	4.0	.	.
CO[C@H]1CN(C)C(=O)c2ccc(NS(C)(=O)=O)cc2OC[C@H](C)N(Cc2cccnc2)C[C@@H]1C	.	.	.	0.5	.	.
C[C@@H]1CN([C@@H](C)CO)C(=O)Cc2cc(NC(=O)CCCCCC(=O)Nc3ccccc3N)ccc2O[C@@H]1CN(C)CC1CC1	.	.	.	3.1	.	.
COc1ccccc1CNC(=O)COC(=O)c1cc(-c2ccco2)nc2ccccc12	19.6*	4.7	.	.	31.4*	10.0
COC(=O)CSc1nnc(-c2ccoc2C)n1-c1ccc(C)cc1	13.0	-10.9	-0.9	.	21.9*	2.5
CC1CCN(C(=O)Cn2cc(C(F)(F)F)ccc2=O)c2ccccc2S1 (centres undefined)	2.2	-2.2	-0.4	69.6*	9.6	3.8
Cc1ccc(C(=O)Nc2nc(-c3cc(Cl)sc3Cl)cs2)cc1	7.6	11.3	-2.0	.	23.1*	-1.9
CC(C)N(C(=O)[C@H]1C[C@H](CC(=O)NCCCN(C)C)C(=O)N2CCc3c([nH]c4cc(CCC(=O)N(C)C)ccc34)[C@]12C)C(C)C	4.9	-9.6	.	-15.7	21.0*	5.4
CC(C)NC(=O)N(C)C[C@@H]1OCCCC[C@@H](C)Oc2ccc(NS(=O)(=O)c3ccccc3)cc2C(=O)N([C@H](C)CO)C[C@@H]1C	.	.	.	-0.7	.	.
Cc1ccc(S(=O)(=O)N(C)CC(=O)NNC(=O)CCNS(=O)(=O)c2cccc(C)c2)cc1	1.7	4.6	0.5	1.0	34.2*	-3.4
Cc1ccc(Cl)c(OCCCCN2CCC(C)CC2)c1	1.2	3.0	-3.2	-3.6	-0.7	-1.9
C[C@@H]1CN([C@@H](C)CO)S(=O)(=O)c2ccc(C#Cc3ccc(F)cc3)cc2O[C@@H]1CN(C)C(=O)NC1CCCC1	.	.	.	-1.4	.	.
Cc1ccc(SCCNC(=O)/C=C/c2ccccc2Cl)cc1	7.8	-19.9	6.2	-1.0	27.4*	-2.7
N#Cc1cccc(NC(=O)COC(=O)c2ccccc2Sc2ccccc2C#N)c1	-4.0	-1.5	-0.4	1.0	34.1*	2.0
COc1cc2c(cc1OC)CN(C(=O)CCc1c[nH]c3ccccc13)[C@H](C(=O)O)C2	-3.5	15.6	1.2	13.2	-0.4	0.8
O=C(Nc1nc(-c2ccc(Cl)s2)cs1)c1ccccc1	-0.2	1.3	-1.3	.	-1.6	2.3
O=S(=O)(N1CCCCC1)n1c(Cc2ccccc2)nc2ccccc21	5.1	0.1	-13.9	.	35.1*	-0.3
Cc1cc(C)nc(N2CCN(S(=O)(=O)c3ccc(F)cc3)CC2)n1	-2.8	11.8	-6.9	37.7*	-1.2	-0.4
CCOc1ccccc1OCC(=O)Nc1ccc(S(=O)(=O)Nc2ncccn2)cc1	5.4	-23.9	.	.	2.5	-1.5
CN1C(=O)c2cc(NC(=O)c3ccccc3F)ccc2OC[C@H]2O[C@H](CC(=O)NCc3ccc4c(c3)OCO4)CC[C@@H]21	.	.	.	1.1	.	.

Compound activity as filed in PubChem BioAssay.
